We go through ten molecules from PubChem BioAssay.

Calls of active or inactive are those of the source.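 The calls were made as follows, unless noted: active = compounds giving at least 50% inhibition in the cell-based MKP-3 phosphatase rescue imaging test; inactive = the rest.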

Assay [1] in a line: inhibitors of TNFa-induced NFkB p65 translocation, primary screen, imaging, HUVEC, MLSMR starter and 10KST1 sets (AID 438;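 active = inhibition above 20% together with a positive visual image hit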;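 also: compound added about 3h40 before a 20 min TNFalpha stimulation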;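 as to inhibition: signal is the nuclear over cytoplasmic p65 intensity ratio per well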). The conditions noted are these: HUVEC TNFa-induced p65 nuclear translocation; cell count: measured here: nuclei count (cytotoxicity indicator), at 2.08 µM; inhibition: at 2 µM, stronger effect = higher value, 0% TNFa-plus-vehicle, 100% no-TNFa wells.
Assay [2] can be described thus: inhibitors of E-selectin induction by TNFa, primary screen, imaging, HUVEC, immunofluorescence, MLSMR starter and 10KST1 sets (AID 487;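 active = visually confirmed hit in the image check and inhibition above 20%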;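 as to inhibition: signal is fraction of cell area covered by stained E-selectin grains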;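 as to nuclei count: 100% = median nuclei count of all wells on the same plate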). The conditions noted are these: HUVEC TNFalpha-induced E-selectin immunofluorescence imaging, at 2 µM; inhibition: stronger effect = higher value; nuclei count: measured here: cell number, toxicity.
Assay [3] can be described thus: DUSP6 inhibitors restoring Erk phosphorylation by chemical complementation, primary imaging in DUSP6-transfected HeLa (AID 609).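 As to inhibition: phospho-Erk level distribution per well compared with pooled transfected vehicle control wells.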 The conditions noted are these: HeLa MKP-3 transfected, phospho-Erk imaging KS statistic, at 10 µM, cells stimulated with TPA for 15 min.
The target in assay [4] is Dual specificity protein phosphatase 6 (Homo sapiens) (UniProt Q16828). The assay is described as above. The conditions noted are these: HeLa MKP-3 transfected, phospho-Erk imaging KS statistic; at 10 µM; stronger effect = higher value; cells stimulated with TPA for 15 min.
Assay [5] has as its target Voltage-gated potassium channel subunit beta-2 (Rattus norvegicus) (UniProt P62483). The assay can be described thus: KvBeta enzyme negative modulators, primary screen, biochemical, NADPH fluorescence (AID 622;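 active = fluorescence slope higher than the sample average by over 3 SD, cut at about -0.22 in these data, passing the limit was not always enough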;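 also: slope of raw intensity against log time taken from 70 to 1610 s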). The following applies: recombinant KvBeta, 4-cyanobenzaldehyde reduction, at 10 µM, stronger effect = higher value.
For assay [6] the target is unchanged. Nature of the assay: KvBeta positive modulators, primary screen, biochemical, NADPH fluorescence (AID 623;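 active = NADPH fluorescence slope more negative than the mean of all samples by about 3 SD, 99.7% confidence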;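 also: fluorescence intensity change per second fitted from 20 to 320 s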). The conditions noted are these: Recombinant KvBeta, NADPH fluorescence decrease slope, 10 min; at 10 µM; stronger effect = lower value.
Assay [7] deals with Alpha-2C adrenergic receptor (Homo sapiens) (UniProt P18825). The assay can be described thus: modulators of alpha2C/GIRK thallium flux, primary screen, cell-based, HEK293 alpha2C/GIRK1/2 (AID 624;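 active = fluorescence slope after compound addition differing from the mean of all screened samples at 99.7% confidence, in either direction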;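 also: slope of fluorescence ratio to pre-addition baseline per second over 15 to 24 s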). The following applies: thallium flux BTC fluorescence, at 10 µM, actives lie on both sides.
Assay [8] can be described thus: inhibitors of larval lipid processing in zebrafish, primary screen, whole organism, PED6 fluorescence, gall bladder and intestine (AID 686;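 active = a full or partial loss of lipid-probe fluorescence in the fish gall bladder, intestine or both, judged by eye; inactive = no fluorescence loss, or compound toxic to the fish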;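 also: larvae 5 to 7 days old with five fish per well; signal comes from phospholipase A2 cleavage of quenched PED6 carried via bile; overnight exposure to compound and PED6 before scoring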). The conditions noted are these: Zebrafish larvae PED6 lipid processing, fluorescence scoring; screened at 20 µM (by protocol). In a few lines:
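Also added: quenched phospholipase substrate PED6, 100 nM final, ingested by larvae; System: zebrafish larvae, 5-7 d; Quantity: 5 larvae per well; Compound: 20 µM single dose; Schedule: overnight compound and PED6 incubation; Read-out: visual per-well fluorescence inhibition score; Measured by: By-eye fluorescence microscopy; Medium: E3.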

Assay [9] is described as follows: inhibitors of Chlamydomonas gravitaxis, primary screen, whole organism, Chlamydomonas reinhardtii, WT vs cilia-less mutant, absorbance, 96-well (AID 463189;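 active = inhibition at or above 50% relative to wild type and mutant plate controls; inactive = inhibition below 50%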;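 also: 0% = wild type cc124 cells in DMSO and 100% = ciliumless bld1 mutant cells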). The following applies: OD600 absorbance, 2 days, at 10 µM, stronger effect = higher value.
Setting [10] is: measured here: cell density z-score.
Setting [11] is: measured here: nuclear c-Myc green intensity z-score.
The mark [12] stands for this setting: measured here: nuclear pErk red intensity z-score, stronger effect = higher value.

Alpha-2C adrenergic receptor (Homo sapiens), sequence (P18825 whole entry, looked up): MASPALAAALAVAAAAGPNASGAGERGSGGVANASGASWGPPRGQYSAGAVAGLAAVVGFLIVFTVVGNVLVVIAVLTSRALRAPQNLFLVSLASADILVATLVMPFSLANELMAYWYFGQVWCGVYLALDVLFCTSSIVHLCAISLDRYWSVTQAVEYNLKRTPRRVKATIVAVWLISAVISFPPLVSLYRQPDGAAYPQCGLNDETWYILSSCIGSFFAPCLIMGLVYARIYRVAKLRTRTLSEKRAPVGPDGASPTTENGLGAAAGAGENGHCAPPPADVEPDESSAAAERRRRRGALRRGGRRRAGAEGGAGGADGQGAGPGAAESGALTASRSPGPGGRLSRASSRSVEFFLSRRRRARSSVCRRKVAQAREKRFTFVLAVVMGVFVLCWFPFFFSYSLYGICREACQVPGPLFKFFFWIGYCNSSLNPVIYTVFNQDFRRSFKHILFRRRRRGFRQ
Dual specificity protein phosphatase 6 (Homo sapiens), sequence (Q16828 whole entry, looked up): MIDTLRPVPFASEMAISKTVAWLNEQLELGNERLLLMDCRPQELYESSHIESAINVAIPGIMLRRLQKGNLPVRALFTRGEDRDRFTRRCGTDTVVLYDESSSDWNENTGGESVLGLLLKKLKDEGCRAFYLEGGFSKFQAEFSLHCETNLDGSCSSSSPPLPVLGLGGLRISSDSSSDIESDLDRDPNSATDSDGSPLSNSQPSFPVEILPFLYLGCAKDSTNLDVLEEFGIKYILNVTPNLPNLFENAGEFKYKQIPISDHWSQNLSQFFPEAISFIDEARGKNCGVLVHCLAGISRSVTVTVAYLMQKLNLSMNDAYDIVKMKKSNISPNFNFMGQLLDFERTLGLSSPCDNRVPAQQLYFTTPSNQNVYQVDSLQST
Voltage-gated potassium channel subunit beta-2 (Rattus norvegicus), sequence (P62483 whole entry, looked up): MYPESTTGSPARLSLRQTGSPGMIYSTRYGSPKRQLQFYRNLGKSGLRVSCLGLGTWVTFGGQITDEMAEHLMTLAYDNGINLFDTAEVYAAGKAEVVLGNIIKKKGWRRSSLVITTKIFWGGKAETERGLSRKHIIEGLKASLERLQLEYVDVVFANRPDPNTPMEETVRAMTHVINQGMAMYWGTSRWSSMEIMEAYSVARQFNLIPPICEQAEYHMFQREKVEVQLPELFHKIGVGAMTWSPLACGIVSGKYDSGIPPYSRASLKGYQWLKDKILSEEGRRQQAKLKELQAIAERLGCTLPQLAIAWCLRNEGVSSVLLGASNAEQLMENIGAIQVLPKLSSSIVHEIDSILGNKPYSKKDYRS

As usually defined, the inhibition is the change of the read-out against control, counted positive when it falls. In the case of `COC(=O)CC1=C(C(=O)OC)C(c2ccc3c(c2Cl)OCO3)C(C#N)=C(N)O1` (stereo not given), in [1], the cell count is 505. Besides, the inhibition in assay [1] is -3% (inactive); in assay [2], -43.9% (inactive); in assay [4], 15% (inactive); in [9], 21.8% (inactive). Moreover, in assay [2], the nuclei count amounted to 146%. The z-score was 1.11 in [3] (setting [10]), -0.928 in [3] (setting [11]) and -0.541 in assay [3] (setting [12]). The fluorescence slope in [5] was -0.319 (inactive). For the same molecule, the NADPH fluorescence slope in assay [6] is -2.9e-06 (inactive). For the same molecule, the slope in assay [7] was 0.00617 (inactive). Besides, in assay [8], the result was inactive.
As for `CCOC(=O)c1c(C)[nH]sc1=S`, in assay [1], the cell count is 569. For the same molecule, the inhibition in assay [1] is -2.6% (inactive); in assay [2] it was 42.2% (inactive); in assay [4], 9.82% (inactive); in [9], 30.1% (inactive). This molecule yielded a nuclei count in assay [2] of 95.8%. Besides, the z-score in assay [3] (setting [10]) was -1.01; in [3] (setting [11]), 0.222; in [3] (setting [12]), 0.907. For the same molecule, the fluorescence slope in assay [5] is -0.335 (inactive). In addition, in [6], the NADPH fluorescence slope was -1.2e-06 (inactive). The slope in [7] is 0.00974 (inactive). In addition, in assay [8], the molecule was classed as inactive.
Consider `CC(C)Oc1ccc(/C(O)=C2/C(=O)C(=O)N(CCN(C)C)C2c2ccco2)cc1` (stereo not given), for which, in assay [1], the cell count amounted to 481. Moreover, the inhibition was -1% (inactive) in assay [1], -6.9% (inactive) in assay [2], -1.12% (inactive) in [4] and 6.02% (inactive) in assay [9]. In assay [2], this molecule yielded a nuclei count of 112%. Besides, the z-score in assay [3] (setting [10]) was -0.569; in assay [3] (setting [11]) it was -0.19; in [3] (setting [12]) it was -0.239. Further, the fluorescence slope in [5] was -0.324 (inactive). Also, the NADPH fluorescence slope in [6] was 1.4e-05 (inactive). The slope in assay [7] is 0.00581 (inactive). Further, the molecule was called inactive in [8].
On to `CCC(C)Nc1nc(-c2cccc(OC)c2O)nc2ccccc12` (stereo not given), for which the cell count in [1] amounted to 570. In addition, the inhibition in assay [1] is 3.5% (inactive); in assay [2] it was -68.3% (inactive); in [4], 1.6e-07% (inactive); in assay [9], 65.6% (active). Further, the nuclei count in [2] was 152%. Moreover, the z-score in assay [3] (setting [10]) is -0.862; in [3] (setting [11]), -0.242; in assay [3] (setting [12]), 1.22. In addition, in assay [5], the fluorescence slope is -0.394 (inactive). The NADPH fluorescence slope in [6] was -5e-05 (inactive). Besides, in [7], the slope was 0.00426 (inactive). The molecule was classed as inactive in assay [8].
With `CC(=O)c1cc(C#N)c(SCC(=O)C(C)(C)C)nc1C`, in assay [1], the cell count amounted to 620. The inhibition is -22.5% (inactive) in assay [1], 43.4% (inactive) in assay [2], -3.95% (inactive) in assay [4] and 42.5% (inactive) in assay [9]. Moreover, the nuclei count in [2] is 103%. Besides, the z-score in assay [3] (setting [10]) was -0.699; in assay [3] (setting [11]) it was -0.489; in assay [3] (setting [12]) it was -0.711. The fluorescence slope in [5] is -0.462 (inactive). In addition, the NADPH fluorescence slope in assay [6] is -1.9e-05 (inactive). In addition, the slope in assay [7] is 0.00715 (inactive). Moreover, the call in [8] was inactive.
Turning to `CCOC(=O)c1c(CN2CCN(C)CC2)n(C)c2cc(Br)c(OC)cc12`, in [1], the cell count worked out at 320. Besides, the inhibition in assay [1] was -0.7% (inactive); in assay [2], -50.3% (inactive); in assay [4], -12.3% (inactive); in assay [9] it was 53.1% (active). In [2], the nuclei count was 138%. Further, the z-score in [3] (setting [10]) was -0.018; in assay [3] (setting [11]) it was 0.891; in [3] (setting [12]), 1.91. The fluorescence slope in [5] was -0.462 (inactive). Further, the NADPH fluorescence slope in [6] was -0.000148 (inactive). In addition, the slope in assay [7] was 0.00634 (inactive). Moreover, the molecule was called inactive in [8].
On to `CC(C)c1cc(NCCN2CCOCC2)n2c(nc3ccccc32)c1C#N`, for which, in assay [1], the cell count came out at 530. Further, the inhibition in assay [1] was -16.7% (inactive); in [2], -13.5% (inactive); in assay [4] it was 10.1% (inactive); in [9], -6.96% (inactive). The nuclei count in assay [2] was 100%. The figures for the z-score in assay [3] (setting [10]), in [3] (setting [11]) and in assay [3] (setting [12]) were 0.71, 0.53 and -0.442, respectively. Besides, the fluorescence slope in assay [5] is -0.493 (inactive). In addition, the NADPH fluorescence slope in assay [6] is -8.7e-06 (inactive). The slope in assay [7] is 0.00455 (inactive). The molecule was called inactive in [8].
`Cn1c(=O)oc2cc(C(=O)c3ccccc3)ccc21`: the cell count in assay [1] worked out at 442. Besides, the inhibition is -7.7% (inactive) in [1], -42.8% (inactive) in [2], 1.04% (inactive) in [4] and -6.29% (inactive) in assay [9]. The same molecule registered a nuclei count in [2] of 177%. The z-score in assay [3] (setting [10]) was 0.0253; in assay [3] (setting [11]), -0.374; in [3] (setting [12]), -0.71. In addition, the fluorescence slope in [5] is -0.332 (inactive). Further, in assay [6], the NADPH fluorescence slope is -3.5e-05 (inactive). Further, the slope in assay [7] was 0.00473 (inactive). Besides, the result in [8] was inactive.
Consider `COc1ccc(Nc2cc(C)nc3ccccc23)cc1`, for which the cell count in [1] was determined as 467. Besides, the inhibition in assay [1] is -5.2% (inactive); in [2], 36% (inactive); in assay [4] it was 4.72% (inactive); in assay [9], 17.6% (inactive). The molecule further had a nuclei count in assay [2] of 118%. The z-score is 0.29 in [3] (setting [10]), 0.934 in assay [3] (setting [11]) and -1.53 in assay [3] (setting [12]). Also, in [5], the fluorescence slope is -0.429 (inactive). Moreover, in assay [6], the NADPH fluorescence slope was -2.1e-05 (inactive). For the same molecule, the slope in [7] is 0.00465 (inactive). For the same molecule, in assay [8], the result was inactive.
Regarding `CC1CCc2cc(F)cc3c(O)c(C(=O)NCc4ccco4)c(=O)n1c23` (stereo not given), the cell count in assay [1] was 531. In addition, the inhibition in assay [1] is -4.5% (inactive); in [2], -39.2% (inactive); in [4], 5.26% (inactive); in [9], 6.44% (inactive). The nuclei count in [2] stood at 138%. Further, the z-score in [3] (setting [10]) is -0.138; in [3] (setting [11]), 1.87; in assay [3] (setting [12]), -4.17. Also, in assay [5], the fluorescence slope is -0.329 (inactive). Also, in assay [6], the NADPH fluorescence slope was 4e-05 (inactive). Moreover, in assay [7], the slope was 0.00603 (inactive). For the same molecule, the molecule was classed as inactive in assay [8].
